Measured values pooled from the literature.
Cell line: MCF7
Observed: cell growth or viability

| SMILES | test | conditions | IC50 |
| --- | --- | --- | --- |
| NNc1nc2c(Cl)cc(Cl)cc2c(=O)n1-c1ccc(F)cc1 | MTT | 48 h | > 200 µM |
| COc1cccc(Nc2nc(-c3ccncc3)nc3c2CNCC3)c1 | MTT | – | 30.1 µM |
| CC(=O)O[C@H]1C(=O)[C@@]2(C)[C@H]([C@H](OC(=O)c3ccccc3)[C@]3(O)C[C@H](OC(=O)[C@H](O)[C@@H](NC(=O)c4ccccc4)c4ccccc4)C(C)=C1C3(C)C)[C@]1(OC(C)=O)CO[C@@H]1C[C@@H]2O | MTT | 48 h | > 100 µM |
| NS(=O)(=O)c1ccc(-n2nc(-c3nnc(CCl)o3)cc2-c2ccccc2)cc1 | fluorescence | 48 h | 31.4 µM |
| C#Cc1cccc(Nc2ncnc3cc(OCCOC)c(OCCOC)cc23)c1 | MTT | 48 h | > 20 µM |
| CC(=NNC(=O)c1cc(-c2ccccc2)n(-c2ccc(S(N)(=O)=O)cc2)n1)c1ccc(C)cc1 | fluorescence | 48 h | 18.5 µM |
| O=c1c2cc(Cl)cc(Cl)c2nc(NNc2cccc(Cl)c2)n1-c1ccccc1 | MTT | 48 h | > 200 µM |
| C#CCn1c(C2CC(c3ccc(F)cc3)=NN2C(C)=O)nc2ccccc21 (stereo not shown) | LDH | 48 h | 2.97 µM |
| Cc1cccc(N=C2C(=O)Nc3ccccc32)c1 | MTT | 48 h | 73.4 µM |
| CCOC(=O)C(=CNc1ccc(Oc2ccccc2)cc1)C(=O)OCC | MTT | 48 h | 115 µM |
| O=C1C(=Nc2ccccc2I)c2ccccc2N1Cc1ccc(Br)cc1 | MTT | 48 h | 8.79 µM |
| COc1ccc(N(Cc2csc(-c3ccccc3)n2)C(=O)CCCCCC(=O)NO)cc1 | MTT | 72 h | 3.12 µM |
| Nc1ccn([C@@H]2O[C@H](CO)[C@@H](O)C2(F)F)c(=O)n1 | MTT | 48 h | 1.59 µg/mL |
| CC(C)c1cccc(C(C)C)c1N=C1C(=O)N(Cc2ccccc2)c2ccccc21 | MTT | 48 h | 12.6 µM |
| C/C(=N\NC(=O)/N=C(\C)c1c(O)c2ccccc2oc1=O)c1c(O)c2ccccc2oc1=O | MTT | 48 h | 12.6 µM |
| O=C(O)c1nn(Cc2ccc(Cl)cc2Cl)c2ccccc12 | – | 48 h | 113 µM |
| COc1cc(C=O)ccc1OC1=C(Cl)C(=O)c2ccccc2C1=O | MTT | 24 h | 41.5 µg/mL |
| COc1cccc2c1C(=O)c1c(O)c3c(c(O)c1C2=O)C[C@@](O)(C(=O)CO)C[C@@H]3O[C@H]1C[C@H](N)[C@H](O)[C@H](C)O1 | – | 96 h | 0.146 µM |
| O=C(NCc1ccc(OC(F)(F)F)cc1)c1cn(Cc2ccc(F)cc2)c2ccc(Oc3ccccc3)cc2c1=O | MTT | 48 h | 79.6 µM |
| O=S(=O)([O-])c1ccc(O)c(C=NNC(=S)Nc2cccc3ccccc23)c1.[Na+] | MTT | 24 h | > 800 µg/mL |
| Fc1ccc2c(-c3nnc(Cc4ccccc4)s3)nn(Cc3ccc(Cl)cc3Cl)c2c1 | – | 48 h | 89.3 µM |
| CCc1ccc(N=C2C(=O)Nc3ccccc32)cc1 | MTT | 48 h | 51.7 µM |
| NNc1nc2c(Cl)cc(Cl)cc2c(=O)n1-c1ccc(Cl)cc1 | MTT | 48 h | > 200 µM |
| CCOC(=O)c1c(C)nc2ccc(-c3ccc(F)c(F)c3)cc2c1O | MTT | 48 h | 12 µM |
| c1ccc(Cc2nnc(-c3nn(Cc4ccccc4)c4ccccc34)o2)cc1 | – | 48 h | 114 µM |
| COc1ccccc1/C=N/N=C1\C(=O)Nc2ccccc21 | MTT | 48 h | 22.1 µg/mL |
| O=C1Nc2ccccc2C1=Nc1ccccc1Br | MTT | 48 h | > 100 µM |
| COc1cccc(NC(=S)N/N=C/c2cccc3cc4ccccc4nc23)c1 | MTT | 48 h | > 50 µM |

| SMILES | test | conditions | IC50 |
| --- | --- | --- | --- |
| C(=N\Nc1cc(N/N=C/c2ccc3ccccc3n2)ncn1)/c1ccc2ccccc2n1 | MTT | 48 h | 34.3 µM |
| NS(=O)(=O)c1ccc(-n2nc(C(=O)NN3C(=O)c4ccccc4C3=O)cc2-c2ccccc2)cc1 | fluorescence | 48 h | 38.7 µM |
| Cc1ccc(NNc2nc3c(Cl)cc(Cl)cc3c(=O)n2-c2ccccc2)cc1 | MTT | 48 h | > 200 µM |
| COc1cccc2c1C(=O)c1c(O)c3c(c(O)c1C2=O)C[C@@](O)(C(=O)CO)C[C@@H]3O[C@H]1C[C@H](N)[C@H](O)[C@H](C)O1 | MTT | 24 h | 1.09 µM |
| Cc1ccc(CN2C(=O)C(=Nc3cccc(Cl)c3)c3ccccc32)cc1 | MTT | 48 h | 2.26 µM |
| O=C(C=Cc1cccs1)c1ccc(OCCCOc2ccc(C(=O)C=Cc3cccs3)cc2)cc1 | MTT | 48 h | 4.05 µM |
| C/C(=N\c1nc(N)nc(/N=C(\C)c2c(O)c3ccccc3oc2=O)n1)c1c(O)c2ccccc2oc1=O | MTT | 48 h | 6.68 µM |
| CCCN1CC(Oc2ccc([C@@H]3c4[nH]c5ccccc5c4C[C@@H](C)N3CC(C)(C)F)cc2)C1 | – | – | 0.00794 µM |
| CC(C)c1cccc(C(C)C)c1N=C1C(=O)N(Cc2ccc(Br)cc2)c2ccccc21 | MTT | 48 h | 52.6 µM |
| COc1cccc(N=C2SCC(=O)N2c2nnc(-c3ccc(C(F)(F)F)cc3N=C3SCC(=O)N3c3cccc(OC)c3)s2)c1 | MTT | – | 78.3 µM |
| O=C1C(=Nc2ccccc2I)c2ccccc2N1Cc1ccc([N+](=O)[O-])cc1 | MTT | 48 h | 11.6 µM |
| CC(C)CNC(=S)N/N=C/c1cccc2cc3ccccc3nc12 | MTT | 48 h | > 50 µM |
| O=C1CS/C(=N\c2ccccc2O)N1c1nnc(-c2ccc(C(F)(F)F)cc2/N=C2\SCC(=O)N2c2ccccc2O)s1 | MTT | – | 32.4 µM |
| O=C(O)c1c[nH]c2ccc(Oc3ccccc3)cc2c1=O | MTT | 48 h | 287 µM |
| O=[N+]([O-])c1cc(I)c(O)c(C=NNc2ccc(Cl)cc2)c1 | MTT | 24 h | 14 µM |
| COc1ccc2c(-c3nc(-c4ccccc4)no3)nn(Cc3ccncc3)c2c1 | – | 48 h | 86.5 µM |
| Cc1nc2ccc(-c3ccc(F)cc3F)cc2c(O)c1C(=O)O | MTT | 48 h | ≥ 100 µM |
| O=C1CS/C(=N\c2ccc(F)cc2O)N1c1nnc(-c2ccc(C(F)(F)F)cc2/N=C2\SCC(=O)N2c2ccc(F)cc2O)s1 | MTT | – | 18.1 µM |
| CC(=O)O[C@@H]1[C@@H](OC(C)=O)[C@H](OC(C)=O)CO[C@H]1n1cc(Cn2c(C(C)=O)nc3ccccc32)nn1 | LDH | 48 h | 2.73 µM |
| C[C@H]1[C@H](C)CC[C@]2(C(=O)O)CC[C@]3(C)C(=CC[C@@H]4[C@@]5(C)CC[C@H](O)C(C)(C)[C@@H]5CC[C@]43C)[C@H]12 | MTT | 24 h | 27.3 µM |
| O=[N+]([O-])c1cc(I)c(O)c(C=NNc2ccc(C(F)(F)F)cc2)c1 | MTT | 24 h | 8.56 µM |
| O=C1CSC(=Nc2cc(C(F)(F)F)ccc2-c2nnc(N3C(=O)CSC3=Nc3ccc([N+](=O)[O-])cc3)s2)N1c1ccc([N+](=O)[O-])cc1 | MTT | – | 79.5 µM |
| C/C(=N\C1CCCCC1/N=C(\C)c1c(O)c2ccccc2oc1=O)c1c(O)c2ccccc2oc1=O (stereo not shown) | MTT | 48 h | 66.4 µM |
| COc1ccc(-n2cc(CNC(=O)[C@@]3(C)[C@H](O)CC[C@@]4(C)[C@H]3CC[C@]3(C)[C@@H]4C(=O)C=C4[C@@H]5[C@@H](C)[C@H](C)CC[C@]5(C)CC[C@]43C)nn2)cc1 | MTT | 24 h | 79 µM |
| CN(C)c1cccc(Nc2nc(-c3ccncc3)nc3c2CNCC3)c1 | MTT | – | 46.4 µM |
| C[C@H]1[C@H](C)CC[C@]2(C)CC[C@]3(C)C(=CC(=O)[C@@H]4[C@@]5(C)CC[C@@H](O)[C@](C)(C(=O)NCc6cn(-c7ccccc7)nn6)[C@@H]5CC[C@]43C)[C@H]12 | MTT | 24 h | 124 µM |
| CO[C@H]1[C@H](O[C@H]([C@H]2O[C@@H](n3ccc(=O)[nH]c3=O)[C@H](O)[C@@H]2O)[C@H](NCCCNC(=O)[C@@H](NC(=O)[C@@H](NC(=O)N[C@H](C(=O)O)C(C)C)[C@@H]2CCN=C(N)N2)[C@@H](OC(=O)CCCCCCCCCCCCN(O)C(=N)N)C(C)C)C(=O)O)O[C@H](CN)[C@H]1O | WST-1 | – | 0.95 µM |
